Calls of active or inactive are those of the source. The calls are words filed in the database; no cut-off is given here.
What was measured:
[1] = molecular target: Carbonic anhydrase 2 (Homo sapiens) (UniProt P00918); assay: Inhibition of Carbonic anhydrase II (unknown origin) at 10 uM relative to control
In short: (§1)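 Single-point screen at 10 μM across receptor, ion channel and enzyme binding or activity assays. Expressed as percent inhibition versus control; negative values denote stimulation.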

[2] = molecular target: T1, G-protein coupled receptor 52 (Homo sapiens, UniProt Q9Y2T5); assay: Agonist activity at human GPR52 expressed in CHO cells assessed as increase in intracellular cAMP level incubated for 30 mins by Alphascreen assay; type: functional, cell-based
T1 sequence (Q9Y2T5 whole entry): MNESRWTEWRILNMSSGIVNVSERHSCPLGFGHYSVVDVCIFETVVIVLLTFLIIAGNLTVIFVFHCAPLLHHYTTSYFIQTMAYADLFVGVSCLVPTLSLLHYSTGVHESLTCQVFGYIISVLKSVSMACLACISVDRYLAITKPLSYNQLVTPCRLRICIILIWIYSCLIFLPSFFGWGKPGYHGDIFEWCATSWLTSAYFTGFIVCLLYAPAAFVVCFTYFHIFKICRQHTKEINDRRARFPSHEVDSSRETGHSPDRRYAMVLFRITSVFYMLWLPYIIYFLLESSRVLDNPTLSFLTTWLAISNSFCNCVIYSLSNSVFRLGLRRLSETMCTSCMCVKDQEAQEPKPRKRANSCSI
In short: (§2)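 CHO cells stably expressing human, mouse or rat GPR52, plus naïve CHO cells, at 10,000 cells/well. Stimulated in cAMP assay buffer for 30 min at 37 °C. Intracellular cAMP read by AlphaScreen.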

Homo sapiens [3] = organism: Homo sapiens; assay: Inhibition of KATP (unknown origin) at 10 uM relative to control
In short: (§3)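 Part of a 98-target external biochemical selectivity panel that used radioligand/receptor binding-type assays. Compound tested once at 10 µM. Results are reported as % inhibition versus control; negative values mean stimulation of receptor activity.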

[4] = molecular target: Growth hormone secretagogue receptor type 1 (Homo sapiens) (UniProt Q92847); assay: Inhibition of Growth hormone secretagogue receptor (unknown origin) at 10 uM relative to control; in short: as §3
[5] = molecular target: Histamine H2 receptor (Homo sapiens) (UniProt P25021); assay: Inhibition of Histamine H2 receptor (unknown origin) at 10 uM relative to control; in short: as §3
Chain of Histamine H2 receptor (Homo sapiens) (P25021 whole entry): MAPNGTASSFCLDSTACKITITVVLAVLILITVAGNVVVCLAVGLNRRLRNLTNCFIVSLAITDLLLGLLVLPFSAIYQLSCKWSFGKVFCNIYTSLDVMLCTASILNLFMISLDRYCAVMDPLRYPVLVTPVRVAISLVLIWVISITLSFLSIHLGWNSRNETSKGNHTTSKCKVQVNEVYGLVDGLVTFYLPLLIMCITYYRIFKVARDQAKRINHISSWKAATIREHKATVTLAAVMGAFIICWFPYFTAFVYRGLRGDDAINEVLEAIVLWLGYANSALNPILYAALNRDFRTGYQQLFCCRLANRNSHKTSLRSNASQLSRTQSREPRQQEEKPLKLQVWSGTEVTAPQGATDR

[6] = molecular target: Adenosine receptor A2a (Homo sapiens) (UniProt P29274); assay: Inhibition of Adenosine A2A receptor (unknown origin) at 10 uM relative to control; in short: as §1
[7] = molecular target: G-protein coupled receptor 52 (Mus musculus) (UniProt P0C5J4); assay: […] agonist activity at GPR52 in ICR mouse assessed as increase in DARPP-32 phosphorylation at thr34 residue upto 1 uM incubated for 5 mins; type: functional
In short: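 Acute 500 μm coronal NAc slices from male ICR mice (8–10 weeks) recovered 60 min at 30 °C in oxygenated Krebs-HCO3 pH 7.4 (adenosine deaminase for first 30 min). Exposed 5 min to 0.01–1 μM, frozen, denatured in 1% SDS with 50 mM NaF. Phospho-Thr34 and total DARPP32 quantified by Western blot densitometry; n = 9.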

[8] = molecular target: Glutamate [NMDA] receptor (Homo sapiens) (UniProt Q05586+Q12879+Q13224+O15399+O60391+Q14957+Q8TCU5); assay: Inhibition of Glutamate NMDA receptor (unknown origin) at 10 uM relative to control; type: protein-complex assay; in short: as §3
[9] = molecular target: Type-2 angiotensin II receptor (Homo sapiens) (UniProt P50052); assay: Inhibition of AT2 receptor (unknown origin) at 10 uM relative to control; in short: as §1
Chain of Type-2 angiotensin II receptor (Homo sapiens) (P50052 whole entry): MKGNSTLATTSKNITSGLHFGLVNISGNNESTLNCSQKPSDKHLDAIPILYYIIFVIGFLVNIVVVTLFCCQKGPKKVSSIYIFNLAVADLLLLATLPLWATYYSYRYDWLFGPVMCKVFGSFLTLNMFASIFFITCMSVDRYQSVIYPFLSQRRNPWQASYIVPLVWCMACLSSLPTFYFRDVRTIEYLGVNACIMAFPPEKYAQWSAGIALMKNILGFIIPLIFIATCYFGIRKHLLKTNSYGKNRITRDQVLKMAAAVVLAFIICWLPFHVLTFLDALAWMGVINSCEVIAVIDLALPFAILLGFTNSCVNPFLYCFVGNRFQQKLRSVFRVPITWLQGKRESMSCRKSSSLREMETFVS

[10] = molecular target: Gastrin/cholecystokinin type B receptor (Homo sapiens) (UniProt P32239); assay: Inhibition of CCK2 receptor (unknown origin) at 10 uM relative to control; in short: as §1
Chain of Gastrin/cholecystokinin type B receptor (Homo sapiens) (P32239 whole entry): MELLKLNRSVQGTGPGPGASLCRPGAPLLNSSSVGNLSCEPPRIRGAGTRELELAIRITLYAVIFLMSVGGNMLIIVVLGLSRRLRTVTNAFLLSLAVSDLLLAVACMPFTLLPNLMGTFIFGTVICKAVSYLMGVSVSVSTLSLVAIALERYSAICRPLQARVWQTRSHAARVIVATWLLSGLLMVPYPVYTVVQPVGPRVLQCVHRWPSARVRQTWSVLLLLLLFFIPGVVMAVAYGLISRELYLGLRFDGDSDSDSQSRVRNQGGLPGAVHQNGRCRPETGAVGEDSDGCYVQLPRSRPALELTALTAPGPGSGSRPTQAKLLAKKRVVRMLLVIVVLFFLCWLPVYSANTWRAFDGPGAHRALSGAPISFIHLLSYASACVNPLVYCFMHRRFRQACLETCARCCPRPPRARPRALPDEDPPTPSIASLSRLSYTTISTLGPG

Mus musculus [11] = assay: Pro-cognitive activity in C57BL/6N mouse assessed as increase in Egr-2 gene expression in hippocampus at 3 to 30 mg/kg, po […]; type: functional, organism-based; conditions: dose 3-30 mg/kg
[12] = molecular target: cAMP and cAMP-inhibited cGMP 3',5'-cyclic phosphodiesterase 10A (Homo sapiens) (UniProt Q9Y233); assay: Inhibition of PDE10A1 (unknown origin) at 10 uM relative to control
In short: (§4)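 Enzyme activity assays from the same 98-target biochemical panel. Single test concentration of 10 µM. Read-out is % inhibition of enzyme activity relative to control; negative percentages indicate activation of the enzyme.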

[13] = molecular target: Serotonin 2 (5-HT2) receptor (Homo sapiens) (UniProt P41595+P28223+P28335); assay: Inhibition of Serotonin 5-HT2 receptor (unknown origin) at 10 uM relative to control; type: protein assay; in short: as §3
Chain of Serotonin 2 (5-HT2) receptor (Homo sapiens) (P28223 whole entry, looked up): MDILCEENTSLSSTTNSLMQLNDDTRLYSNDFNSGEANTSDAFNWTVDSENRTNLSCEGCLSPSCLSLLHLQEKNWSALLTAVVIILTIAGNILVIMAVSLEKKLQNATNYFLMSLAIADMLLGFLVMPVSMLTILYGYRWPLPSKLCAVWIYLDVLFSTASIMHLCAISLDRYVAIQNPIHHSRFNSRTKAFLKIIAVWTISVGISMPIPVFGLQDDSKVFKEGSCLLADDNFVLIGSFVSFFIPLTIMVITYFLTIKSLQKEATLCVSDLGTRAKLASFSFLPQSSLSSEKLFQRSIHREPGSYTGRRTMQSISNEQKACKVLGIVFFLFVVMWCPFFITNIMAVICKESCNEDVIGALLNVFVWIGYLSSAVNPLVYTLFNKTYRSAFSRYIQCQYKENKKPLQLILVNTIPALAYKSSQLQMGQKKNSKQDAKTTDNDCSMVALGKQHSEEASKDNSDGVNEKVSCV
Chain of Serotonin 2 (5-HT2) receptor (Homo sapiens) (P28335 whole entry, looked up): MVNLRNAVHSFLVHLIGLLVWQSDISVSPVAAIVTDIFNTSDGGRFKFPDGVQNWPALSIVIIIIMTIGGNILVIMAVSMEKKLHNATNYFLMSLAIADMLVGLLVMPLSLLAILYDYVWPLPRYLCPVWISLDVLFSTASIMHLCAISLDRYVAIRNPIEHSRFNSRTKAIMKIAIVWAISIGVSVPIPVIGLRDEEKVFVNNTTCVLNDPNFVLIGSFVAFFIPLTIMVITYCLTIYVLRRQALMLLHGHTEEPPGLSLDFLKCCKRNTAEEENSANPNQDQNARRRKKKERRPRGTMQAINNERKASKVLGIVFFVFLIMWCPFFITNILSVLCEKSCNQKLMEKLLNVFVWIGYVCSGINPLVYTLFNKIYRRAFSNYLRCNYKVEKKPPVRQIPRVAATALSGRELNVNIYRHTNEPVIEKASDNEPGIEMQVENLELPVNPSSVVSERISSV
Chain of Serotonin 2 (5-HT2) receptor (Homo sapiens) (P41595 whole entry, looked up): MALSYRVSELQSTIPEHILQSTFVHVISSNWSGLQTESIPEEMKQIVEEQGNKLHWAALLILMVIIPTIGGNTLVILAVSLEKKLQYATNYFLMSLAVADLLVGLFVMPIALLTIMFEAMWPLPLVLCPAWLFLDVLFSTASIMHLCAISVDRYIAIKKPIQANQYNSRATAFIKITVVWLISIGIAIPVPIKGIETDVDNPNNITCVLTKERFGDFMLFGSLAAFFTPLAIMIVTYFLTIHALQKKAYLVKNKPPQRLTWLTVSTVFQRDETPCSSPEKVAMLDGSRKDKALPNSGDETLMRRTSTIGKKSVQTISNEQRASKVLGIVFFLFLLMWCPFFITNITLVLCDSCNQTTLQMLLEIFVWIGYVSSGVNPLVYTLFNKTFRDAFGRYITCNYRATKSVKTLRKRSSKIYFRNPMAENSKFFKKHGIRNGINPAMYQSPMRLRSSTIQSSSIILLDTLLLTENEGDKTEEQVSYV

Rattus norvegicus = assay: Pro-cognitive activity in Long-Evans rat assessed as increase in exploration time for novel object at 3 to 10 mg/kg, po measured after 3 mins by NORT test; type: functional, organism-based; conditions: dose 3-10 mg/kg
In short: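 Male Long-Evans rats (7 weeks) were habituated to a 40 × 40 × 50 cm box for 10 min. The acquisition trial was 3 min with two identical objects. Oral dosing at 3 or 10 mg/kg followed immediately after acquisition. The 3-min retention trial, with one familiar and one novel object, ran 48 h later. Exploration was hand-scored by a blinded scorer, and NDI = novel/total × 100. n = 10.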

[14] = molecular target: Beta-2 adrenergic receptor (Homo sapiens) (UniProt P07550); assay: Inhibition of Adrenergic beta2 receptor (unknown origin) at 10 uM relative to control; in short: as §1
Chain of Beta-2 adrenergic receptor (Homo sapiens) (P07550 whole entry, looked up): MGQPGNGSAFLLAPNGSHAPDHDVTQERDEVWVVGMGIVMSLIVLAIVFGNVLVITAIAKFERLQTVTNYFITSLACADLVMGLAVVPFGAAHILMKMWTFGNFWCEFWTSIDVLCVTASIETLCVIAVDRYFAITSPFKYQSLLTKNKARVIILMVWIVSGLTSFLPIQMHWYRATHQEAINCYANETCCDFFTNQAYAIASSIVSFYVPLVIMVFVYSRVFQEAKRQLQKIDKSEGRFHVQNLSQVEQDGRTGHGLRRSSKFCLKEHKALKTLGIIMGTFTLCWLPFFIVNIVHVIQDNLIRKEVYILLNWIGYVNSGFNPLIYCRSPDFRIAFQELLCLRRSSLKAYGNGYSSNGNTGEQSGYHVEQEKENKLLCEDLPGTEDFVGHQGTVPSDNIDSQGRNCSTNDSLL

Homo sapiens [15] = organism: Homo sapiens; assay: Inhibition of NA+/K+ ATPase (unknown origin) at 10 uM relative to control; in short: as §4
[16] = molecular target: Beta-3 adrenergic receptor (Homo sapiens) (UniProt P13945); assay: Inhibition of Adrenergic beta3 (unknown origin) at 10 uM relative to control; in short: as §1
[17] = molecular target: Rho-associated protein kinase 1 (Homo sapiens) (UniProt Q13464); assay: Inhibition of ROCK1 (unknown origin) at 10 uM relative to control; in short: as §4
Homo sapiens [18] = organism: Homo sapiens; assay: Inhibition of Glutamate receptor (unknown origin) at 10 uM relative to control; in short: as §3
[19] = molecular target: Protein kinase C (PKC) (Homo sapiens) (UniProt O94806+P41743+P17252+P05129+Q05655+P05771+Q05513+Q02156+P24723+Q15139+Q04759); assay: Inhibition of Protein kinase C (unknown origin) at 10 uM relative to control; type: protein assay; in short: as §4
[20] = molecular target: G protein-coupled receptor 52 (Rattus norvegicus) (UniProt A0A8I5ZQK1); assay: Agonist activity at rat GPR52 expressed in CHO cells assessed as increase in intracellular cAMP level upto 10 uM incubated for 30 mins by Alphascreen assay; type: cell-based; in short: as §2
[21] = molecular target: Phosphodiesterase 3 (Homo sapiens) (UniProt Q14432+Q13370); assay: Inhibition of PDE3 (unknown origin) at 10 uM relative to control; type: protein assay; in short: as §4
[22] = molecular target: Cholecystokinin receptor type A (Homo sapiens) (UniProt P32238); assay: Inhibition of CCK1 receptor (unknown origin) at 10 uM relative to control; in short: as §1
Chain of Cholecystokinin receptor type A (Homo sapiens) (P32238 whole entry): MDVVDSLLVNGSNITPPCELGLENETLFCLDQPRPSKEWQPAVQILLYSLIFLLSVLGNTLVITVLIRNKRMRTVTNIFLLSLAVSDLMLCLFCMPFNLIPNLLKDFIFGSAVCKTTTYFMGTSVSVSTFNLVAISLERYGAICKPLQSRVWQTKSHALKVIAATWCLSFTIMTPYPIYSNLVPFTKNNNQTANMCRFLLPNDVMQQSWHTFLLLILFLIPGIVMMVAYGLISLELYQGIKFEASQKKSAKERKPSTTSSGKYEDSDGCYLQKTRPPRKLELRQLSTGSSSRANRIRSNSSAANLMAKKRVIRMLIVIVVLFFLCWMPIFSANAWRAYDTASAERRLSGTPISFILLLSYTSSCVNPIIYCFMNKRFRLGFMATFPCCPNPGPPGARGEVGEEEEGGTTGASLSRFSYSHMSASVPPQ

[23] = molecular target: D(3) dopamine receptor (Homo sapiens) (UniProt P35462); assay: Inhibition of Dopamine D3 receptor (unknown origin) at 10 uM relative to control; in short: as §3
Chain of D(3) dopamine receptor (Homo sapiens) (P35462 whole entry): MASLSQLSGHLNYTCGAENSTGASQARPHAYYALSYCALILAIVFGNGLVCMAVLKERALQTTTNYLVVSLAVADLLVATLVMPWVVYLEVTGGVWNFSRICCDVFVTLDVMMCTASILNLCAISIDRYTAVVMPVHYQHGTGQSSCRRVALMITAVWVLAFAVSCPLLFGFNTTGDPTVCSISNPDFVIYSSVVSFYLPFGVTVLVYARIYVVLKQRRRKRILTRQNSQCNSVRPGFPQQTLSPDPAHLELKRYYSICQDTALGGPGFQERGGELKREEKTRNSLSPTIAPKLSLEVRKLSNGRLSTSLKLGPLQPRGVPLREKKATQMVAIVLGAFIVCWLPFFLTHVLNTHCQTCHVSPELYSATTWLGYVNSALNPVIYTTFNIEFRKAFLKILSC

[24] = molecular target: Substance-P receptor (Homo sapiens) (UniProt P25103); assay: Inhibition of Tachykinin NK1 receptor (unknown origin) at 10 uM relative to control
Chain of Substance-P receptor (Homo sapiens) (P25103 whole entry): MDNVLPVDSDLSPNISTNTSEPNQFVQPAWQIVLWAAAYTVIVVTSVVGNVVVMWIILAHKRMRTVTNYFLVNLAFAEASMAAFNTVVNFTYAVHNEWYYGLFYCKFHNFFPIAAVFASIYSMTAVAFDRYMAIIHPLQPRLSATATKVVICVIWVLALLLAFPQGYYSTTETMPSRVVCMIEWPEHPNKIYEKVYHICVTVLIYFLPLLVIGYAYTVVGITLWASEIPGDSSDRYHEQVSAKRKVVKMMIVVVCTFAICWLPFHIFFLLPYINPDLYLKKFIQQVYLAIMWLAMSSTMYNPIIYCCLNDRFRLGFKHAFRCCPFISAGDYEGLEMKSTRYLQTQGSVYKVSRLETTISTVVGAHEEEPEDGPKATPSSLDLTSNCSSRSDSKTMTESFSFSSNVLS
In short: (§5)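 Binding and enzyme panel run by an outside contractor against receptors, ion channels and enzymes. Each assay used a single 10 μM test concentration, and results are expressed as percent inhibition. A negative value means stimulation of receptor activity or activation of enzyme activity.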

[25] = molecular target: Coagulation factor X (Homo sapiens) (UniProt P00742); assay: Inhibition of factor Xa (unknown origin) at 10 uM relative to control; in short: as §5
Mus musculus [26] = assay: Pro-cognitive activity in GPR52 knockout C57BL/6N mouse assessed as increase in c-fos gene expression in hippocampus at 30 mg/kg, po measured after 2 hrs […]; type: functional, organism-based
[27] = molecular target: T1, G-protein coupled receptor 52; assay: Agonist activity at human GPR52 expressed in CHO cells assessed as increase in intracellular cAMP level upto 10 uM incubated for 30 mins by Alphascreen assay; type: functional, cell-based; in short: as §2

Structure (SMILES): Cc1cc(-n2nc(Cc3cc(F)cc(C(F)(F)F)c3)nc2C)ccc1C(N)=O [TP-024]
- inhibition [1]: 4%
- EC50 [2]: 93.3 nM
- inhibition (Homo sapiens [3]): -1%
- inhibition [4]: 0%
- inhibition [5]: 2%
- inhibition [6]: 0%
- Activity [7]: Active
- inhibition [8]: -7%
- inhibition [9]: 1%
- inhibition [10]: 0%
- Activity (Mus musculus [11]): Active
- inhibition [12]: 0%
- inhibition [13]: 14%
- Activity (Rattus norvegicus): Active
- inhibition [14]: -5%
- inhibition (Homo sapiens [15]): -2%
- inhibition [16]: 0%
- inhibition [17]: 9%
- inhibition (Homo sapiens [18]): 2%
- inhibition [19]: -5%
- Activity [20]: inactive
- inhibition [21]: 28%
- inhibition [22]: 6%
- inhibition [23]: 8%
- inhibition [24]: 4%
- inhibition [25]: -4%
- Activity (Mus musculus [26]): inactive
- Activity [27]: inactive

From ChEMBL document CHEMBL5678817, “FTBMT, a Novel and Selective GPR52 Agonist, Demonstrates Antipsychotic-Like and Procognitive Effects in Rodents, Revealing a Potential Therapeutic Agent for Schizophrenia” (J Pharmacol Exp Ther, 2017)
